CXCR6 block: inhibitors of human CXCR6 receptor; CHO-K1 PathHunter CXCR6 beta-arrestin, luminescence; inhibition, % at 20 µM; actives 0.36% (n = 360,000); AID 602244; in the data active = inhibition above about 34%, passing the limit was not always enough;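 note: antagonist mode with CXCL16 agonist at 10 nM final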
EBI2 block: blocks human EBI2 receptor beta-arrestin signaling; P32249; EBI2 beta-arrestin recruitment, luminescence, 7a,25-OHC stimulated; inhibition, % at 5 µM; actives 0.81% (n = 360,000); AID 651636; in the data active = inhibition above about 38%;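 note: enzyme fragment complementation signal reports receptor beta-arrestin coupling in cells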
APJ ag: APJ receptor agonism | P35414 | activation, % at 20 µM | CHO-K1 APJ PathHunter beta-arrestin, luminescence; 0% DMSO wells, 100% apelin | actives 0.11% (n = 330,000);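 active = activation more than six SD over the plate average, tested at 20 µM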
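Assay system: CHO-K1 APJ beta-arrestin complementation cell line / Compound: single test compound dose, 20 µM final, 1% DMSO / Times: overnight seeding, 90 min compound at 25 °C, 1 h detection / Technique: beta-gal luminescence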
HTR2A ag: mouse HTR2A agonism via beta-arrestin recruitment; CHO-K1 mHTR2A beta-arrestin complementation, luminescence; percent of 30 µM serotonin response; P35363; activation, % at 7.6 µM; actives 0.66% (n = 360,000);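 active = activation above a run cutoff, the mean activation of all tested compounds plus 3 SD, cut at about 14% in these data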
Target sequence (P35363 whole entry, looked up): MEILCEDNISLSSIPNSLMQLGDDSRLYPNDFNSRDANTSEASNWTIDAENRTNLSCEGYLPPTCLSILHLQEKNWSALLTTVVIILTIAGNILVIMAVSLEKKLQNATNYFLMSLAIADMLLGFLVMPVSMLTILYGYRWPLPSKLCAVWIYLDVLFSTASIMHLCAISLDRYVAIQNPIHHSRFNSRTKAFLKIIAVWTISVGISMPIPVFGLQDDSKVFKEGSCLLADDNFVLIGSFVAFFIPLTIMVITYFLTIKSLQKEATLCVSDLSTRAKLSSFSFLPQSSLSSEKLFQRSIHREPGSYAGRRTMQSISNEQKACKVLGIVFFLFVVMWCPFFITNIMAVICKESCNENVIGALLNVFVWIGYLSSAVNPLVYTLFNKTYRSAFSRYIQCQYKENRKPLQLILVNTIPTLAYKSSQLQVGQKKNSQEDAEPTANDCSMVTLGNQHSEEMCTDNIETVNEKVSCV
APJ antag: APJ receptor antagonism. P35414. CHO-K1 APJ beta-arrestin complementation, luminescence. inhibition, % at 20 µM. actives 0.32% (n = 330,000);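 active = inhibition above about 40% at 20 µM, limit read from the data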;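 note: cells challenged with 10 nM apelin-13 agonist together with compound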
CCR6 antagonist: CCR6 (human) receptor antagonism; P51684; CHO-K1 CCR6 PathHunter beta-arrestin, luminescence, CCL20-stimulated; inhibition, % at 20 µM; actives 0.49% (n = 340,000); AID 493098;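 active = compounds whose inhibition of the agonist-driven luminescence signal at 20 µM reaches about 50%, limit read from the data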;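 note: cells stimulated with CCL20 at 14 nM final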
Numbers stand for hits; – = inactive; · = no result given. This is a sample that favours compounds with a hit; in the whole collection about 2.2% have one here.

SMILES | CXCR6 block | EBI2 block | APJ ag | HTR2A ag | APJ antag | CCR6 antagonist
CCN(Cc1ccccc1)N=Nc1ccccc1 | – | – | · | – | · | ·
CC(=O)NC(c1cccc(F)c1)c1nc(/C=C/c2ccccc2)cs1 (centres undefined) | – | – | · | – | · | ·
FC(F)(F)c1ccc(N2CCN(Cc3ccc4c(c3)OCO4)CC2)nc1 | – | – | – | – | – | –
CCCCNC(=O)C1(C)CCN1C(=O)c1ccc(F)cc1Cl (centres undefined) | – | – | · | – | · | ·
Cc1ccc(Cc2c(-c3ccc(Cl)cc3)nc3c(C)cc(Br)cn23)cc1 | – | – | · | – | · | ·
CCC(OC(=O)c1ccc(S(C)(=O)=O)c([N+](=O)[O-])c1)C(=O)NC1C2CC3CC(C2)CC1C3 (centres undefined) | – | – | · | – | · | ·
Cc1cccc(-n2nc([N+](=O)[O-])c(=NC3CCN(Cc4ccccc4)CC3)n2O)c1 | – | – | 16.1 | – | – | –
Cc1[nH]n(C2=NCCS2)c(=O)c1N=Nc1cccc(C(F)(F)F)c1 | 53.2 | – | – | – | – | 58.1
COc1ccccc1N=Nc1nc(-c2ccccc2)c(-c2ccccc2)[nH]1 | – | – | · | – | · | 67.1
COc1ccc(C(=O)Nc2nc3ccccc3s2)c(OC)c1 | – | 50.4 | – | – | – | –
O=C(Cn1sc2ccccc2c1=O)Nc1ccccc1 | – | – | · | – | · | ·
O=S1(=O)C=C(Sc2nc3ccccc3s2)c2ccccc21 | · | · | – | · | – | 72.4
Cc1cc(C)c(S(=O)(=O)Nc2ccc3c4c(cccc24)CC3)c(C)c1 | – | 45.7 | – | – | – | –
C[C@H](CO)N1C[C@H](C)[C@H](CN(C)S(C)(=O)=O)OCc2cnnn2CCCC1=O | – | – | · | – | · | ·
O=C(COC(=O)c1ccccc1SCC(=O)N1CCCC1)NCc1ccc(F)cc1 | – | – | · | – | · | ·
CCOC(=O)SC1=N/C(=C\c2ccc(N(C)C)cc2)C(=O)S1 | – | – | – | – | – | 50.9
CCc1nc2ccc(C(=O)Nc3cc(-c4ccccc4)ccc3OC)cn2c1N(CCN(C)C)CC1CC1 | – | – | · | – | · | ·
Cc1ccn2c(Nc3ccccc3)c(-c3ccccn3)nc2c1 | – | – | – | – | 49.1 | –
COC(=O)[C@]12CCCCC=C1N(Cc1ccc3c(c1)OCO3)C(=O)[C@H](CC(=O)NCc1cccc3ccccc13)C2 | · | – | · | – | · | ·
CCN(CC)c1ccc(N=Nc2nn(C)c(C)c2[N+](=O)[O-])cc1 | – | – | – | – | 54.6 | 64.2
CCOC(=O)c1c(SCCN2CCCCC2)n(-c2ccccc2)c(=S)n(-c2ccccc2)c1=O | 86.0 | – | · | – | · | 99.3
Cc1ccc2c(c1)C(=O)C(=O)N2CCOc1ccccc1 | – | – | – | – | – | 51.3
O=C(/C=C\c1ccccc1OC(=O)c1ccccc1F)c1cc2ccccc2o1 | – | 44.8 | – | – | – | –
CC(C)c1c(O)ccc2c1CC[C@H]1C(C)(C)CCC[C@]21C | – | 53.1 | · | 45.1 | · | –
Cc1ccc(S(=O)(=O)N2c3ccccc3OC(C(=O)OC(C)(C)C)(C(=O)OC(C)(C)C)C2CC(=O)c2ccccc2)cc1 (centres undefined) | · | – | · | – | · | ·
SMILES | CXCR6 block | EBI2 block | APJ ag | HTR2A ag | APJ antag | CCR6 antagonist
CC[C@@H](C(=O)[C@@H](C)[C@@H](O)[C@H](C)[C@@H]1O[C@@H]([C@@H](CC)C(=O)O)CC[C@@H]1C)[C@H]1O[C@]2(C=C[C@@H](O)[C@]3(CC[C@@](C)([C@H]4CC[C@](O)(CC)[C@H](C)O4)O3)O2)[C@H](C)C[C@@H]1C | – | – | · | 23.3 | · | –
Cc1nc2c(OCc3ccc(OC(F)F)cc3)cccn2c1N(C)C(=O)CCC1CCCC1 | – | – | · | – | · | ·
O=C(c1cc(-c2ccco2)on1)N1CCN(C(c2ccccc2)c2ccccc2)CC1 | – | 91.1 | – | – | – | –
CC(=O)N1CCN(C(=O)c2ccc(S(=O)(=O)Nc3ccccc3C)cc2)CC1 | – | – | – | – | – | –
Cc1cc2nc(-c3nnnn3Cc3ccccc3)c(=O)[nH]c2cc1C | – | – | · | – | · | ·
CCOC(=O)n1c2ccccc2c(=O)n1CCO | – | – | · | – | · | ·
COc1ccccc1N1CCN(C(=O)c2cc(=O)c3ccc(C)cc3o2)CC1 | – | – | – | – | – | –
CC1(C(=O)NS(=O)(=O)c2ccc(Br)cc2)CCN1C(=O)CCC1CCCC1 (centres undefined) | – | – | · | – | · | ·
COc1cc(/C=C2\SC(=S)N(NC(=O)c3ccncc3)C2=O)ccc1O | – | – | – | – | – | 53.1
CCOC(=O)c1c(NC(=O)c2ccn(CC)n2)sc2c1CCC2 | – | – | – | – | – | –
CC(C)(C)S(=O)N1Cc2cc(C(=O)NCC(F)(F)F)nc(-c3cccc(-c4cccc(F)c4)c3)c2[C@H]1CCO (some centres undefined) | – | – | · | – | · | ·
COCCN1C(=O)CN(S(C)(=O)=O)CC1(C)C(=O)Nc1c(C)cccc1C (centres undefined) | · | – | · | – | · | ·
O=C(O)c1ccccc1NS(=O)(=O)c1ccc(NNC(=S)Nc2ccc(OC(F)F)cc2)c([N+](=O)[O-])c1 | 35.3 | – | · | – | · | 52.7
CCCCCCn1c(=O)n2n(c1=O)[C@@H]1CN(S(=O)(=O)c3ccc(C)cc3)C[C@]1(O)[C@@H](OC(=O)NCc1ccccc1)C2 | – | – | · | – | · | ·
CCOC(=O)c1c(C)oc2c1c(C=NCC1CCCO1)c(O)c1ccccc12 (centres undefined) | – | – | · | – | · | –
N#C/C(=C\c1ccc(-c2ccccc2[N+](=O)[O-])o1)C(=O)Nc1nc(-c2cccs2)cs1 | – | – | – | – | – | 51.0
CCNC(=O)C1(C)CCCN(Cc2ccc3ccccc3c2Br)C1 (centres undefined) | – | – | · | – | · | ·
CCN1/C(=C/C=C/c2oc3ccc(-c4ccccc4)cc3[n+]2CC)Oc2ccc(-c3ccccc3)cc21 | – | – | – | – | – | 59.8
O=C(NC1CCCCC1)C1c2ccccc2OCC(=O)N1Cc1ccco1 (centres undefined) | – | – | · | – | · | ·
Cc1ccc2cc3c(N)c(C(=O)N4CC(=O)Nc5ccccc54)sc3nc2c1 | · | · | – | · | 97.6 | ·
C=CS(=O)(=O)c1c2cc(OC)ccc2nc2ccc(OC)cc12 | 48.3 | – | · | – | · | 77.8
O=C(CN1CCN(c2ccccn2)CC1)N1CC(O)CO1 (centres undefined) | – | – | – | – | – | –
COc1cc([N+](=O)[O-])cc(/C=N/NC(=O)C(C)Nc2ccccc2C)c1O (centres undefined) | – | 68.9 | – | – | – | –
O=C(C[C@@H]1C=C[C@@H](NC(=O)c2cccnc2)[C@@H](CO)O1)NCc1ccncn1 | · | – | · | – | · | ·
Cc1ccc(-n2c(SCC(=O)NCC3CCCO3)nc3c(c2=O)SCC3)cc1 (centres undefined) | – | – | – | – | – | –
Brc1ccc(N/N=C(/N=Nc2nn[nH]n2)c2ccccc2)cc1 | – | – | – | – | – | 51.6
COc1ccc(CC2=CC(=O)c3ccccc3C2=O)cc1 | 40.6 | – | – | – | – | –

Screening data: PubChem BioAssay, several laboratories
